Twelve molecules from ChEMBL document CHEMBL2040792, “New chromene scaffolds for adenosine A(2A) receptors: synthesis, pharmacology and structure-activity relationships” (Eur J Med Chem, 2012) can be followed below.

In assay [1] the target is T1, Adenosine receptor A2b (Homo sapiens) (UniProt P29275).
T1 sequence (whole entry): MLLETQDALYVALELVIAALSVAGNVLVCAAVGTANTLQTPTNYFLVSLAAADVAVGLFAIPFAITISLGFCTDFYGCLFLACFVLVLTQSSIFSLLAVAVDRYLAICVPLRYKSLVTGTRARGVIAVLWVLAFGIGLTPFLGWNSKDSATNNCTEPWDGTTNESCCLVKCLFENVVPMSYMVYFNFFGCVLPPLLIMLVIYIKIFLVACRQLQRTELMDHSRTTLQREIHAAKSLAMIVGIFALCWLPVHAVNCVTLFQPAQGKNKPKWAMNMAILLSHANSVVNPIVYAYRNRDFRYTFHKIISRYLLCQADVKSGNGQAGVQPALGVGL
Briefly: Displacement of [3H]DPCPX from human adenosine A2B receptor expressed in HEK293 cells at 10 uM after 30 mins by beta scintillation counting. It counts as cell-based. The procedure, abridged: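 Percent inhibition at 10 µM in HEK-293-A2B membranes (18 µg protein), pH 6.5 Tris buffer with benzamidine, bacitracin and adenosine deaminase. 35 nM [3H]DPCPX, 30 min at 25 °C, in duplicate. Nonspecific binding with 400 µM NECA.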
(In general: In a radioligand displacement assay an active substance lowers the binding of a labelled ligand.)

The target in assay [2] is T2, Adenosine receptor A1 (Homo sapiens) (UniProt P30542).
T2 sequence (whole entry): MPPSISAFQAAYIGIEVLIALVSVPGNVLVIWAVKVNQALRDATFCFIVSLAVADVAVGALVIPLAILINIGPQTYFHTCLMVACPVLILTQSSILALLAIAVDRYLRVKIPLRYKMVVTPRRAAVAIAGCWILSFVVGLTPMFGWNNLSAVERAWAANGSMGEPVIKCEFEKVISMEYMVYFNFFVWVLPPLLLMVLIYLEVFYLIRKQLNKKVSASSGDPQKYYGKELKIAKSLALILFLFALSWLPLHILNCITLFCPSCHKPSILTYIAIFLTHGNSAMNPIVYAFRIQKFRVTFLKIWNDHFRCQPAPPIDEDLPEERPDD
Briefly: Displacement of [3H]DPCPX from human adenosine A1 receptor expressed in CHO cells at 10 uM after 60 mins by beta scintillation counting. It counts as cell-based. The procedure, abridged:
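CHO-A1 membranes (15 µg protein) in Hepes/NaCl/MgCl2 buffer with adenosine deaminase, pH 7.4. Test compound at 10 µM with 2 nM [3H]DPCPX, 60 min at 25 °C, in duplicate. Nonspecific binding with 10 µM (R)-PIA. Percent inhibition read after filtration.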

Assay [3] has as its target T3, Adenosine receptor A2a (Homo sapiens, UniProt P29274). Briefly: Antagonist activity at human adenosine A2A receptor expressed in CHO cells assessed as inhibition of NECA-induced cAMP accumulation incubated for 15 mins prior to NECA-induction measured after 15 mins by enzyme immunoassay relative to control. The class given is functional, cell-based. In a few lines: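 Stably transfected CHO cells grown with dialyzed FBS, washed in DMEM F-12 with 25 mM HEPES pH 7.4 and 30 μM rolipram. Antagonist preincubated 15 min, then NECA (0.1 nM-1 mM) added for a further 15 min. cAMP measured by enzyme immunoassay. NECA curves fitted to a sigmoidal equation; pKB derived from the EC50 shift at one antagonist concentration.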
In general terms: Changes in cAMP serve as a functional read-out for many G protein-coupled receptors.

Assay [4] has as its target T4, Adenosine receptor A3 (Homo sapiens) (UniProt P0DMS8).
T4 sequence (whole entry): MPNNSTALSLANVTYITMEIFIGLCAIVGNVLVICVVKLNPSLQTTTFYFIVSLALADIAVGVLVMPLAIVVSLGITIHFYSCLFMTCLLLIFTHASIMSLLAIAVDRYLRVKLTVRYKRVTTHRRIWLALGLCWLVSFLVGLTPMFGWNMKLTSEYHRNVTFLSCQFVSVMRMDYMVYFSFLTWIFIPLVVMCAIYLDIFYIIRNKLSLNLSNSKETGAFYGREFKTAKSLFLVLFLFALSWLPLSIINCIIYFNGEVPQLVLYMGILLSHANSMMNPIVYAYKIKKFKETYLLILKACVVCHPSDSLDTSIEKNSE
Briefly: Displacement of [3H]NECA from human adenosine A3 receptor expressed in human HeLa cells at 10 uM after 180 mins by beta scintillation counting. The class given is cell-based. The procedure, abridged:
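HeLa-A3 membranes (90 µg protein) in 50 mM Tris-HCl, 1 mM EDTA, 5 mM MgCl2, 2 UI/mL adenosine deaminase, pH 7.4. Test compound at 10 µM with 30 nM [3H]NECA, 180 min at 25 °C, in triplicate. Nonspecific binding with 100 µM (R)-PIA. Percent inhibition read after GF/B filtration.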

The target of assay [5] is T3, Adenosine receptor A2a. Briefly: Displacement of [3H]ZM241385 from human adenosine A2A receptor expressed in human HeLa cells after 30 mins by beta scintillation counting. The class given is cell-based. The procedure, abridged: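 HeLa-A2A membranes (10 µg protein) in 50 mM Tris-HCl, 1 mM EDTA, 10 mM MgCl2, 2 UI/mL adenosine deaminase, pH 7.4, with 3 nM [3H]ZM241385. Nonspecific binding with 50 µM NECA. Incubated 30 min at 25 °C, in duplicate. Six concentrations (10 nM-100 µM); IC50 by nonlinear regression, converted to Ki by Cheng-Prusoff.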

For assay [6], the target named is T3, Adenosine receptor A2a. The assay can be described thus: Displacement of [3H]ZM241385 from human adenosine A2A receptor expressed in human HeLa cells at 10 uM after 30 mins by beta scintillation counting. The class given is cell-based. In a few lines: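 Single-point screen at 10 µM on HeLa-A2A membranes (10 µg protein), Tris/EDTA/MgCl2 buffer with adenosine deaminase, pH 7.4. 3 nM [3H]ZM241385, 30 min at 25 °C, in duplicate. Nonspecific binding with 50 µM NECA. Percent inhibition.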

A further assay addresses T5, Adenosine receptor A2b (Homo sapiens, UniProt P29275).
T5 sequence (P29275 whole entry): T1 sequence (whole entry)
Briefly: Displacement of [3H]DPCPX from human adenosine A2B receptor expressed in HEK293 cells after 30 mins by beta scintillation counting. The class given is cell-based. The procedure, abridged:
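HEK-293-A2B membranes (18 µg protein) in 50 mM Tris-HCl, 1 mM EDTA, 10 mM MgCl2, 0.1 mM benzamidine, 10 µg/mL bacitracin, 2 UI/mL adenosine deaminase, pH 6.5, with 35 nM [3H]DPCPX. Nonspecific binding with 400 µM NECA. Incubated 30 min at 25 °C, in duplicate. Six concentrations (10 nM-100 µM); IC50 by nonlinear regression, Ki by Cheng-Prusoff.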

Another assay addresses T6, Adenosine receptor A1 (Homo sapiens, UniProt P30542).
T6 sequence (P30542 whole entry): T2 sequence (whole entry)
Briefly: Displacement of [3H]DPCPX from human adenosine A1 receptor expressed in CHO cells after 60 mins by beta scintillation counting. It counts as cell-based. The procedure, abridged:
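CHO-A1 membranes (15 µg protein) in 20 mM Hepes, 100 mM NaCl, 10 mM MgCl2, 2 UI/ml adenosine deaminase, pH 7.4, with 2 nM [3H]DPCPX. Nonspecific binding defined with 10 µM (R)-PIA. Incubated 60 min at 25 °C, run in duplicate, then filtered. Six concentrations tested (10 nM-100 µM); IC50 from nonlinear regression, Ki by Cheng-Prusoff.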

As a reminder, the inhibition is the drop in the measured response relative to a control, in per cent. Read a high inhibition as strong suppression. As usually defined, the pKb is the negative decadic logarithm of the Kb, by convention in mol/L. Usually Ki stands for the dissociation constant of the complex between target and ligand, obtained from inhibition or displacement.

T3 sequence (P29274 whole entry): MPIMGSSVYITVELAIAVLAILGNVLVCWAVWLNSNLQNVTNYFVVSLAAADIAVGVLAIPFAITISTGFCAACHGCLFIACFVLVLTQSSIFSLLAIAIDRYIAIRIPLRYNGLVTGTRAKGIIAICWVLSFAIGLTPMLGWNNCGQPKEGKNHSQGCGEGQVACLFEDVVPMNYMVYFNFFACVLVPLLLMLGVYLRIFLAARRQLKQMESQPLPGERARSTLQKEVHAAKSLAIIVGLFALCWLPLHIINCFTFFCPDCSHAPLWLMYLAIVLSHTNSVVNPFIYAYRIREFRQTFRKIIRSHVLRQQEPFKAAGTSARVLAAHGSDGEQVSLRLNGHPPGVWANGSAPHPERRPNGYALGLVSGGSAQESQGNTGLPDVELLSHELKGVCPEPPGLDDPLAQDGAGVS

Turning to `COc1cccc2cc(C(=O)Nc3c(C#N)ncn3-c3ccc(F)cc3)c(=N)oc12`, the inhibition in assay [1] was 30%; in assay [2], 46%; in assay [4] it was 20%; at Adenosine receptor A2a [6], greater than 70%. In addition, the negative logarithm of the Kb (pKb) on Adenosine receptor A2a [3] was 6.02. Besides, the Ki on Adenosine receptor A2a [5] is 631 nM.
Consider `COc1cccc2cc(C(=O)NCCc3ccc(O)cc3)c(=N)oc12`, for which the inhibition in assay [1] is greater than 70%; in assay [2], 35%; in assay [4], 30%; on Adenosine receptor A2a [6] it was greater than 70%. Further, the negative-log Kb (pKb) at Adenosine receptor A2a [3] stood at 6.54. In addition, the Ki on Adenosine receptor A2b is 631 nM; at Adenosine receptor A2a [5], 126 nM.
As for `COc1cccc2cc(C(N)=O)c(=N)oc12`, the inhibition is greater than 70% in assay [1], greater than 70% in assay [2], 33% in assay [4] and greater than 70% on Adenosine receptor A2a [6]. For the same molecule, on Adenosine receptor A2a [3], the negative-log Kb (pKb) amounted to 6.59. Moreover, the inhibition constant (Ki) is 316 nM on Adenosine receptor A2b, 79.4 nM on Adenosine receptor A2a [5] and 398 nM on Adenosine receptor A1.
As for `COc1cccc2cc(C(=O)NC3CCCC3)c(=N)oc12`, the inhibition in assay [1] was 47%; in assay [2], greater than 70%; in assay [4] it was 20%; on Adenosine receptor A2a [6], greater than 70%. In addition, the inhibitory constant (Ki) is 398 nM on Adenosine receptor A2a [5] and 3160 nM on Adenosine receptor A1.
Take `COC(=O)/C(C#N)=C/c1cccc(OC)c1O`: the inhibition in assay [1] is greater than 70%; in assay [2], greater than 70%; in assay [4] it was 45%; at Adenosine receptor A2a [6] it was greater than 70%. Also, the inhibition constant (Ki) on Adenosine receptor A2b was 1000 nM; at Adenosine receptor A2a [5], 316 nM; at Adenosine receptor A1 it was 2510 nM.
Turning to `COc1cccc2cc(C(=O)NC3CCCCC3)c(=N)oc12`, the inhibition is greater than 70% in assay [1], 40% in assay [2], 16% in assay [4] and greater than 70% at Adenosine receptor A2a [6]. Also, the pKb on Adenosine receptor A2a [3] is 6.1. The results for the Ki on Adenosine receptor A2b and on Adenosine receptor A2a [5] were 20000 nM and 398 nM, respectively.
`COc1cccc2cc(C(=O)NCCCN3CCN(CCCNC(=O)c4cc5cccc(OC)c5oc4=N)CC3)c(=N)oc12`: the inhibition in assay [1] was greater than 70%; in assay [2], greater than 70%; in assay [4] it was 20%; on Adenosine receptor A2a [6], greater than 70%. The results for the Ki at Adenosine receptor A2b, on Adenosine receptor A2a [5] and on Adenosine receptor A1 were 10000 nM, 316 nM and 2510 nM, respectively.
Turning to `COCCNC(=O)c1cc2cccc(OC)c2oc1=N`, the inhibition in assay [1] was 43%; in assay [2], greater than 70%; in assay [4] it was 15%; on Adenosine receptor A2a [6], greater than 70%. Besides, the Ki is 501 nM on Adenosine receptor A2a [5] and 6310 nM on Adenosine receptor A1.
Regarding `COc1cccc2cc(C(=O)NCCCOCCCCOCCCNC(=O)c3cc4cccc(OC)c4oc3=N)c(=N)oc12`, the inhibition is 44% in assay [1], 30% in assay [2], 23% in assay [4] and greater than 70% at Adenosine receptor A2a [6]. The pKb at Adenosine receptor A2a [3] turned out to be 6.36. Further, at Adenosine receptor A2a [5], the affinity corresponds to a Ki of 398 nM.
Regarding `COc1cccc2cc(C(=O)NCC(O)c3ccccc3)c(=N)oc12` (stereo not drawn), the inhibition was greater than 70% in assay [1], 55% in assay [2], 8% in assay [4] and greater than 70% on Adenosine receptor A2a [6]. In addition, the Ki on Adenosine receptor A2b is 1000 nM; at Adenosine receptor A2a [5] it was 501 nM.
For `COc1cccc2cc(C(=O)NCCCCCO)c(=N)oc12`, the inhibition was greater than 70% in assay [1], 44% in assay [2], 13% in assay [4] and greater than 70% on Adenosine receptor A2a [6]. In addition, the Ki at Adenosine receptor A2b is 1260 nM; at Adenosine receptor A2a [5], 1000 nM.
Regarding `COc1cccc2cc(C(=O)NCCCNC(=O)c3cc4cccc(OC)c4oc3=N)c(=N)oc12`, the inhibition is greater than 70% in assay [1], 31% in assay [2], 11% in assay [4] and greater than 70% at Adenosine receptor A2a [6]. The Ki was 10000 nM at Adenosine receptor A2b and 398 nM at Adenosine receptor A2a [5].
